According to ChEMBL document CHEMBL4219029, “Impact of Target Warhead and Linkage Vector on Inducing Protein Degradation: Comparison of Bromodomain and Extra-Terminal (BET) Degraders Derived from Triazolodiazepine (JQ1) and Tetrahydroquinoline (I-BET726) BET Inhibitor Scaffolds” (J Med Chem, 2018):
Active and inactive are the calls of the source. The calls are words filed in the database; no cut-off is given here.

Columns and labels:
[1] = test system: HL-60; assay: Antiproliferative activity against human HL60 cells after 48 hrs by CellTiter-Glo luminescent cell viability assay; format: functional, cell-based; settings: HL-60, 48 h
Procedure, shortened: (§1)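 Cells in RPMI with 10% FBS, L-glutamine, penicillin and streptomycin at 37 °C, 5% CO2. Seeded at 3 × 10^5 per mL and exposed to a range of compound concentrations or 0.05% DMSO for 48 h. Viability read by CellTiter-Glo luminescence. EC50 from curve fitting; errors reflect fit quality.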

[2] = test system: MV4-11; assay: Antiproliferative activity against human MV4-11 cells after 48 hrs by CellTiter-Glo luminescent cell viability assay; format: functional, cell-based; settings: MV4-11, 48 h; procedure, shortened: as §1
[3] = target: T1, von Hippel-Lindau disease tumor suppressor/Bromodomain-containing protein 4 (Homo sapiens, UniProt O60885+P40337); assay: Proteolysis targeting chimera activity in human HeLa cells assessed as induction of VCB-mediated delivery of BRD4 short isoform for protein degradation by proteasome by measuring drug level causing 50% cellular protein depletion incubated for 24 hrs by Western blotting method; format: cell-based
[4] = target: T1, von Hippel-Lindau disease tumor suppressor/Bromodomain-containing protein 4; assay: Proteolysis targeting chimera activity in human HeLa cells assessed as induction of VCB-mediated delivery of BRD4 long isoform for protein degradation by proteasome by measuring drug level causing 50% cellular protein depletion incubated for 24 hrs by Western blotting method; format: cell-based
[5] = target: T2, von Hippel-Lindau disease tumor suppressor/Bromodomain-containing protein 3/Elongin-B/Elongin-C (Homo sapiens, UniProt Q15059+P40337+Q15370+Q15369); assay: Proteolysis targeting chimera activity in human HeLa cells assessed as induction of VCB-mediated delivery of BRD3 for protein degradation by proteasome by measuring drug level causing 50% cellular protein depletion incubated for 24 hrs by Western blotting method; format: cell-based
[6] = target: Bromodomain-containing protein 4 (Homo sapiens, UniProt O60885); assay: Binding affinity to N-terminal His6-tagged recombinant human Brd4 BD2 expressed in Escherichia coli BL21 (DE3) assessed as compound binary complex formation by isothermal titration calorimetry-based assay
Procedure, shortened: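 ITC at 25 °C, stirred, in 20 mM Bis-Tris propane, 150 mM NaCl, 1 mM TCEP, pH 7.4, with 0.2% or 3% DMSO depending on scaffold. Bromodomain titrated into PROTAC (20 μM in cell, halved for poorly soluble compounds) over 19 injections. Single-binding-site fit gave n, Kd and ΔH.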

[7] = target: Von Hippel-Lindau disease tumor suppressor/Elongin B/Elongin C (Homo sapiens, UniProt P40337); assay: Binding affinity to N-terminal His6-tagged recombinant human VHL (54 to 213 residues)/elongin C (17 to 112 residues)/elongin B (1 to 104 residues) expressed in Escherichia coli BL21 (DE3) assessed as compound binary complex formation by isothermal titration calorimetry-based assay
[8] = target: von Hippel-Lindau disease tumor suppressor/Bromodomain-containing protein 4/Elongin-B/Elongin-C (Homo sapiens, UniProt O60885+P40337+Q15369+Q15370); assay: (§2) Induction of interaction of N-terminal His6-tagged recombinant human VHL (54 to 213 residues)/elongin C (17 to 112 residues)/elongin B (1 to 104 residues) co-expressed in Escherichia coli BL21 (DE3) with recombinant human Brd4 BD2 assessed as VCB/BRD4/compound ternary complex formation by isothermal titration calorimetry-based assay
[9] = target: T1, von Hippel-Lindau disease tumor suppressor/Bromodomain-containing protein 4; assay: Proteolysis targeting chimera activity in human HeLa cells assessed as induction of VCB-mediated delivery of BRD4 short isoform for protein degradation by proteasome at 1 to 10 uM incubated for 24 hrs by Western blotting method; format: cell-based
Procedure, shortened: (§3)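 HeLa cells seeded at 3 × 10^5 per well and treated the next day for 24 h. Lysed in RIPA buffer with protease inhibitors, Benzonase and 0.5 mM MgCl2, then immunoblotted. Bands normalized to β-actin and quantified against DMSO control. Dmax is the largest depletion across concentrations. Two biological replicates.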

[10] = target: T1, von Hippel-Lindau disease tumor suppressor/Bromodomain-containing protein 4; assay: Proteolysis targeting chimera activity in human HeLa cells assessed as induction of VCB-mediated delivery of BRD4 long isoform for protein degradation by proteasome at 1 to 10 uM incubated for 24 hrs by Western blotting method; format: cell-based; procedure, shortened: as §3
[11] = target: T2, von Hippel-Lindau disease tumor suppressor/Bromodomain-containing protein 3/Elongin-B/Elongin-C; assay: Proteolysis targeting chimera activity in human HeLa cells assessed as induction of VCB-mediated delivery of BRD3 for protein degradation by proteasome at 1 to 10 uM incubated for 24 hrs by Western blotting method; format: cell-based; procedure, shortened: as §3
[12] = target: T3, von Hippel-Lindau disease tumor suppressor/Bromodomain-containing protein 2/Elongin-B/Elongin-C (Homo sapiens) (UniProt P25440+P40337+Q15370+Q15369); assay: Proteolysis targeting chimera activity in human HeLa cells assessed as induction of VCB-mediated delivery of BRD2 for protein degradation by proteasome at 1 to 10 uM incubated for 24 hrs by Western blotting method; format: cell-based; procedure, shortened: as §3
[13] = target: T1, von Hippel-Lindau disease tumor suppressor/Bromodomain-containing protein 4; assay: Proteolysis targeting chimera activity in human HeLa cells assessed as induction of VCB-mediated delivery of BRD4 short isoform for protein degradation by proteasome at 1 to 10 uM incubated for 6 hrs by Western blotting method; format: cell-based
Procedure, shortened: (§4)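 HeLa cells seeded at 3 × 10^5 per well and treated the next day for 6 h. RIPA lysates (protease inhibitors, Benzonase, 0.5 mM MgCl2) immunoblotted. Band intensities normalized to β-actin and expressed relative to DMSO vehicle.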

[14] = target: T1, von Hippel-Lindau disease tumor suppressor/Bromodomain-containing protein 4; assay: Proteolysis targeting chimera activity in human HeLa cells assessed as induction of VCB-mediated delivery of BRD4 long isoform for protein degradation by proteasome at 1 to 10 uM incubated for 6 hrs by Western blotting method; format: cell-based; procedure, shortened: as §4
[15] = target: T2, von Hippel-Lindau disease tumor suppressor/Bromodomain-containing protein 3/Elongin-B/Elongin-C; assay: Proteolysis targeting chimera activity in human HeLa cells assessed as induction of VCB-mediated delivery of BRD3 for protein degradation by proteasome at 1 to 10 uM incubated for 6 hrs by Western blotting method; format: cell-based; procedure, shortened: as §4
[16] = target: T3, von Hippel-Lindau disease tumor suppressor/Bromodomain-containing protein 2/Elongin-B/Elongin-C (Homo sapiens); assay: Proteolysis targeting chimera activity in human HeLa cells assessed as induction of VCB-mediated delivery of BRD2 for protein degradation by proteasome at 1 to 10 uM incubated for 6 hrs by Western blotting method; format: cell-based; procedure, shortened: as §4
[17] = target: von Hippel-Lindau disease tumor suppressor/Bromodomain-containing protein 2/Elongin-B/Elongin-C (Homo sapiens, UniProt P25440+P40337+Q15369+Q15370); assay: as §2, with “Brd2 BD1” for “Brd4 BD2”, “VCB/BRD2/compound” for “VCB/BRD4/compound”

| EC50 [1] | pDC50 [3] | SMILES | Emax [1] | EC50 [2] | Emax [2] | Kd [6] | Kd [8] | further results |
| --- | --- | --- | --- | --- | --- | --- | --- | --- |
| 219 nM |  | Cc1ncsc1-c1ccc(CNC(=O)[C@@H]2C[C@@H](O)CN2C(=O)[C@@H](NC(=O)COCCOCCOCCNC(=O)C[C@@H]2N=C(c3ccc(Cl)cc3)c3c(sc(C)c3C)-n3c(C)nnc32)C(C)(C)C)cc1 | 92% | 26.9 nM |  |  |  |  |
|  |  | CC(=O)N1c2ccc(-c3ccc(C(=O)O)cc3)cc2[C@H](Nc2ccc(Cl)cc2)C[C@@H]1C | 82.4% |  | 73.3% |  |  |  |
| 1260 nM | 8.4 | Cc1ncsc1-c1ccc(CNC(=O)[C@@H]2C[C@@H](O)CN2C(=O)[C@@H](NC(=O)COCCOCCOCCOCCNC(=O)C[C@@H]2N=C(c3ccc(Cl)cc3)c3c(sc(C)c3C)-n3c(C)nnc32)C(C)(C)C)cc1 | 91.7% |  | 95.2% | 27 nM | 15 nM |  |
|  |  | Cc1sc2c(c1C)C(c1ccc(Cl)cc1)=N[C@@H](CC(=O)Nc1ccc(OCCOCCOCCOCCNc3cccc4c3C(=O)N(C3CCC(=O)NC3=O)C4=O)cc1)c1nnc(C)n1-2 (stereo not given in full) | 88% |  |  |  |  |  |
| 427 nM | 8.1 | CC(=O)N1c2ccc(-c3ccc(C(=O)NCCOCCOCCOCCOCC(=O)N[C@H](C(=O)N4C[C@H](O)C[C@H]4C(=O)NCc4ccc(-c5scnc5C)cc4)C(C)(C)C)cc3)cc2[C@H](Nc2ccc(Cl)cc2)C[C@@H]1C | 98.3% | 83.2 nM | 96.4% | 8 nM | 183 nM | Activity [3]: Dose-dependent effect; Activity [4]: Dose-dependent effect; pDC50 [4]: 7.5; Activity [5]: Dose-dependent effect; pDC50 [5]: 7.7; Kd [7]: 109 nM; Activity [9]: inactive; Activity [10]: inactive; Activity [11]: inactive; Activity [12]: inactive; Activity [13]: inactive; Activity [14]: inactive; Activity [15]: inactive; Activity [16]: inactive; Kd [17]: 330 nM |

| SMILES | EC50 [1] | pDC50 [3] | Emax [1] | EC50 [2] | Emax [2] | Kd [6] | Kd [8] | further results |
| --- | --- | --- | --- | --- | --- | --- | --- | --- |
| CC(=O)N1c2ccc(-c3ccc(C(=O)NCCOCCOCC(=O)N[C@H](C(=O)N4C[C@H](O)C[C@H]4C(=O)NCc4ccc(-c5scnc5C)cc4)C(C)(C)C)cc3)cc2[C@H](Nc2ccc(Cl)cc2)C[C@@H]1C | 676 nM | 6.9 | 96.6% | 575 nM | 88.1% | 3 nM | 781 nM | pDC50 [4]: 6.7; pDC50 [5]: 6.8; Kd [7]: 116 nM |
| Cc1ncsc1-c1ccc(CNC(=O)[C@@H]2C[C@@H](O)CN2C(=O)[C@@H](NC(=O)COCCOCCNC(=O)C[C@@H]2N=C(c3ccc(Cl)cc3)c3c(sc(C)c3C)-n3c(C)nnc32)C(C)(C)C)cc1 | 1450 nM |  | 91.4% | 178 nM | 91.4% | 17 nM | 26 nM |  |
